Published values collected from several papers.
Lines come from different studies, so protocols differ.
Target: cGMP-dependent protein kinase 2 (PRKG2, Homo sapiens, UniProt Q13237)
One construct used (Q13237 1-762): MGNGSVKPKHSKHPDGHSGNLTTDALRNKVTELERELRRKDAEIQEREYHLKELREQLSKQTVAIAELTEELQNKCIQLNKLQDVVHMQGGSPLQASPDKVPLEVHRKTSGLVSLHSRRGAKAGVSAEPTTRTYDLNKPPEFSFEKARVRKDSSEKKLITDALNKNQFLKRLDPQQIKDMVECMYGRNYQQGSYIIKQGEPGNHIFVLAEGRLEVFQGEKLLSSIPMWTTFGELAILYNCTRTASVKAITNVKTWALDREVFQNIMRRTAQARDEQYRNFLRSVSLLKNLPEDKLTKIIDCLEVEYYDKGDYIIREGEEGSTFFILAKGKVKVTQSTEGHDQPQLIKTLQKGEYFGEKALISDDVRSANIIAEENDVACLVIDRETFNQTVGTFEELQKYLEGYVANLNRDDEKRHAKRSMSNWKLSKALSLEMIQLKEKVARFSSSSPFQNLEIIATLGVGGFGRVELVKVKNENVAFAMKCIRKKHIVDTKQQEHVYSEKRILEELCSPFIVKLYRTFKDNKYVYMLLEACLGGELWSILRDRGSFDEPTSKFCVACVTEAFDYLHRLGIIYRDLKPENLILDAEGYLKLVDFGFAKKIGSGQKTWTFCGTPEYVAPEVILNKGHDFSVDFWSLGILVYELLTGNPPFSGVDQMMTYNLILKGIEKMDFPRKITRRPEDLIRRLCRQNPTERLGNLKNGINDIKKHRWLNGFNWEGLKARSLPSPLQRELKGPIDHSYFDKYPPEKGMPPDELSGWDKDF

CN(c1nccc(-c2cnn3ncccc23)n1)C1CC1  remaining binding (binding; 1 µM): 100%
CNC(=O)[C@@H]1CC[C@@H](n2c(-c3ccc4cnccc4c3)nc3ccc(C(=O)NCc4cccc(C(N)=O)c4)cc32)C1  remaining binding (binding; competition with immobilised ligand; 1 µM): 100%
C[C@@H]1CCN(c2nccc(-c3cnn4ncccc34)n2)C1  remaining binding (binding; 1 µM): 81%
Cc1cnc(Nc2ccc(C(=O)N3CCC(N4CCCC4)CC3)cc2)nc1-c1cc2ccccc2s1  remaining binding (binding; competition with immobilised ligand; 1 µM): 2.8%
O=C(Nc1c[nH]nc1C(=O)NC1CCNCC1)c1cc(F)cc(F)c1  remaining binding (binding; competition with immobilised ligand; 1 µM): 91%
Nc1cnc(N2CCc3cc(S(=O)(=O)Nc4c(F)cc(Cl)cc4F)cc(N4CCCC4=O)c32)nc1  remaining binding (cell-free assay; competition with immobilised ligand; 1 µM): 84%
COc1cnc(Nc2cccc(S(N)(=O)=O)c2)nc1N1CCN(c2ccccc2)C(=O)C1  remaining binding (binding; competition with immobilised ligand; 1 µM): 100%
Cc1cnn2ncc(-c3ccnc(N(C)C)n3)c2c1  remaining binding (binding; 1 µM): 98%
O=C(c1ccc(Nc2nccc(-c3cc4ccccc4s3)n2)cc1)N1CCC(N2CCCC2)CC1  remaining binding (binding; competition with immobilised ligand; 1 µM): 33%
N[C@H]1CCN(c2nccc(-c3cnn4ncccc34)n2)C1  remaining binding (binding; 1 µM): 91%
CCC(=N\O)/C(C)=C/c1ccc(F)cc1  remaining binding (cell-free assay; competition with immobilised ligand; 1 µM): 79%
FC(F)(F)Oc1cccc(-c2cnc3ccc(-c4ccncc4)nn23)c1  remaining binding (cell-free assay; competition with immobilised ligand; 5 µM): 88%
CCS(=O)(=O)c1cc2cc(C[C@@](O)(CC(C)(C)c3ccc(F)cc3C(N)=O)C(F)(F)F)[nH]c2cn1  remaining binding (cell-free assay; competition with immobilised ligand; 1 µM): 86%
O=C(c1ccc(Nc2ncc(Cl)c(-c3cc4ccccc4s3)n2)cc1)N1CCC(N2CCCC2)CC1  remaining binding (binding; competition with immobilised ligand; 1 µM): 13%
C[C@@H](c1ccc(-n2cnc3c(N)ncnc32)cc1)N1CCc2nn(C)c(Cc3ccccc3)c2C1=O  remaining binding (binding; competition with immobilised ligand; 0.1 µM): 73%
NS(=O)(=O)c1cc(NC(=O)C2(c3ccccc3Cl)CC2)ccc1Oc1cccc(Cl)c1  remaining binding (cell-free assay; competition with immobilised ligand; 1 µM): 100%
F[C@@H]1CCN(c2nccc(-c3cnn4ncccc34)n2)C1  remaining binding (binding; 1 µM): 93%
O=C1CCc2cc(Nc3cc(OC4CCOCC4)c([N+](=O)[O-])cc3Cl)ccc2N1  remaining binding (cell-free assay; competition with immobilised ligand; 1 µM): 85%
CN(CCCC(F)(F)F)c1nccc(-c2cnn3ncccc23)n1  remaining binding (binding; 1 µM): 96%
COc1ncc2cc3ccccc3nc2c1C#N  remaining binding (cell-free assay; competition with immobilised ligand; 5 µM): 100%
CNCc1ccccc1-c1csc([C@H](C)Nc2nc(C)nc3cc(OC)c(OC)cc23)c1  remaining binding (cell-free assay; competition with immobilised ligand; 1 µM): 93%
CC1CCCN1c1nccc(-c2cnn3ncccc23)n1 (stereo not shown)  remaining binding (binding; 1 µM): 97%
